In data set [1] the target is Sigma non-opioid intracellular receptor 1 (Cavia porcellus, UniProt Q60492). The data set is described as follows: Displacement of [3H]-(+)pentazocine from sigma-1 receptor in guinea pig brain membranes after 120 mins by scintillation counting method. The format is cell membranes, Membrane. In general terms: Loss of bound radioactivity is the signal in a displacement assay; it reports binding, not function.

Data set [2] has as its target Glutamate receptor ionotropic, NMDA 2B (Homo sapiens) (UniProt Q13224). The data set is described as follows: Displacement of [3H]ifenprodil from GluN2B (unknown origin) expressed in mouse L(tk-) cell membranes co-expressing GluN1a at 1 uM incubated for 120 mins by scintillation counting method relative to control.
Data set [3] addresses T1, Sigma intracellular receptor 2 (Rattus norvegicus, UniProt Q5U3Y7).
T1 sequence (Q5U3Y7 whole entry): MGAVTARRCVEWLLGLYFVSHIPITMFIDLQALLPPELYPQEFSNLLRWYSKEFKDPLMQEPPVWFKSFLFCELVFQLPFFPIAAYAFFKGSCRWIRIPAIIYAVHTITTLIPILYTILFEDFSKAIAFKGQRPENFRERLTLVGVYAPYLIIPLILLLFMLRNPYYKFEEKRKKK
The data set is described as follows: Displacement of [3H]-Di-o-tolylguanidine from sigma-2 receptor in rat liver membranes after 120 mins by scintillation counting method. The class given is cell membranes, Membrane.

The nature of data set [4]: Antioxidant activity in pH 7.4 PBS assessed as H2O2 radical scavenging activity. The class given is functional.
For data set [5], the target named is Glutamate receptor ionotropic, NMDA 2B (Homo sapiens, UniProt Q05586+Q13224). The data set is described as follows: Displacement of [3H]ifenprodil from GluN2B (unknown origin) expressed in mouse L(tk-) cell membranes co-expressing GluN1a incubated for 120 mins by scintillation counting method.
Data set [6] is described as follows: Antioxidant activity assessed as ABTS radical scavenging activity incubated for 40 mins. The class given is functional.
Data set [7] deals with SH-SY5Y. The data set is described as follows: Cytotoxicity against human SH-SY5Y cells at 12.5 to 100 uM after 48 hrs by MTT assay. The class given is cell-based. A digest of the protocol: (§1)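 Viability of human pancreatic carcinoma PANC1 and neuroblastoma SH-SY5Y cells, both chosen for high σ1R expression, measured by MTT assay across several test concentrations; viability expressed as percent.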
For orientation: Tetrazolium assays rely on reduction of a dye to a coloured formazan, in cell work by metabolically active cells.

Data set [8] has as its system PANC-1. The data set is described as follows: Cytotoxicity against human PANC1 cells at 12.5 to 100 uM after 48 hrs by MTT assay. The class given is cell-based. The note with it: panc-1, 48 h. A digest of the protocol:
as §1

For data set [9], the target named is T2, Sigma intracellular receptor 2 (Rattus norvegicus) (UniProt Q5U3Y7).
T2 sequence (whole entry): T1 sequence (Q5U3Y7 whole entry)
The data set is described as follows: Displacement of [3H]-Di-o-tolylguanidine from sigma-2 receptor in rat liver membranes at 1 uM after 120 mins by scintillation counting method relative to control. The note with it: Membrane. The format is cell membranes.

Data set [10] can be described thus: Cytotoxicity against human PANC1 cells assessed as cell viability at 100 uM after 48 hrs by MTT assay relative to control. The class given is cell-based. The note with it: PANC-1 cells, read-out: Activity. The method in brief:
as §1

Data set [11] is described as follows: Cytotoxicity against human PANC1 cells assessed as cell viability at 50 uM after 48 hrs by MTT assay relative to control. The class given is cell-based. The note with it: PANC-1 cells, read-out: Activity. A digest of the protocol:
as §1

Data set [12] in a line: Cytotoxicity against human SH-SY5Y cells assessed as cell viability at 100 uM after 48 hrs by MTT assay relative to control. The class given is cell-based. The note with it: read-out: Activity. The method in brief:
as §1

A short description of data set [13]: Cytotoxicity against human SH-SY5Y cells assessed as cell viability at 50 uM after 48 hrs by MTT assay relative to control. The format is cell-based. The note with it: read-out: Activity. A digest of the protocol:
as §1

≈ marks a conversion by molar mass, not a printed value.

Chain of Glutamate receptor ionotropic, NMDA 2B (Q13224 whole entry, one chain of several): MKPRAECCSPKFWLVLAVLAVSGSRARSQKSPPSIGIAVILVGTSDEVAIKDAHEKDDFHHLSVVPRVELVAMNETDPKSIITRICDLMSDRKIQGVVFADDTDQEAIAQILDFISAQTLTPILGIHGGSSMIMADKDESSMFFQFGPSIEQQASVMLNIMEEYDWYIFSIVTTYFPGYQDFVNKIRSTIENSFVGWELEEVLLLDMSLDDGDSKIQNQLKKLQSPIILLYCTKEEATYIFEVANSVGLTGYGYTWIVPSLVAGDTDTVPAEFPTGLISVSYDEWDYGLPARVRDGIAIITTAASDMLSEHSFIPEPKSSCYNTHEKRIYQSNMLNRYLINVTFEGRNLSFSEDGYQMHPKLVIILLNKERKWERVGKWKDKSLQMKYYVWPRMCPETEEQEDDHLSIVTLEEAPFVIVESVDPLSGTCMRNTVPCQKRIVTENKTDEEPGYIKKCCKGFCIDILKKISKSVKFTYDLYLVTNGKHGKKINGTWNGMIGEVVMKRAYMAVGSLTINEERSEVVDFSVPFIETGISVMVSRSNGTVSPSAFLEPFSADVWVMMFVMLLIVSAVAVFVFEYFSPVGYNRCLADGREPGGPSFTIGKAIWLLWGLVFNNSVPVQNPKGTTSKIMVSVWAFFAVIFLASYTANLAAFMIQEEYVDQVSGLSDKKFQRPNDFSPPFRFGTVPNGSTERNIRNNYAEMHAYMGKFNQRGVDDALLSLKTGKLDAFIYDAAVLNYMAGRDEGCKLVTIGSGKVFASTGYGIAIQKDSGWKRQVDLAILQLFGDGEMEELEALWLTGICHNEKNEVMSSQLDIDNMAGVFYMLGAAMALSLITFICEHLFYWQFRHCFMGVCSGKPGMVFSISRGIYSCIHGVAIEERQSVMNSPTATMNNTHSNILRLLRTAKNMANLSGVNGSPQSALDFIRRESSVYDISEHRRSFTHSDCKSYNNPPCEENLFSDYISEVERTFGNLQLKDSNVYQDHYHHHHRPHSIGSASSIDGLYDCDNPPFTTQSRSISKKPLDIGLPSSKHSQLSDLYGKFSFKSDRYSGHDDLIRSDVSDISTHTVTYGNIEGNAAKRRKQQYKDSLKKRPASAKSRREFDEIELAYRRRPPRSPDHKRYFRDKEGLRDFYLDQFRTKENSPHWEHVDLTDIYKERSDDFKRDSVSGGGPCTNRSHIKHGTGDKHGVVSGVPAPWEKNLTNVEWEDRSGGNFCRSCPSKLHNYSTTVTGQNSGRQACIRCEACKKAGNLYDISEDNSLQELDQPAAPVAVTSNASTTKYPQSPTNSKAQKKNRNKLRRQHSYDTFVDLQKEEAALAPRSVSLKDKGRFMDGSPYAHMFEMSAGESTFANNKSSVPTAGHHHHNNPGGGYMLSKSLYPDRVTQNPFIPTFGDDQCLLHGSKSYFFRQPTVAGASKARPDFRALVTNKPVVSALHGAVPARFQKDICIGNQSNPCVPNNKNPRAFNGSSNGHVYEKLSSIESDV
Chain of Glutamate receptor ionotropic, NMDA 2B (Homo sapiens) (Q13224 27-1484 limits assumed): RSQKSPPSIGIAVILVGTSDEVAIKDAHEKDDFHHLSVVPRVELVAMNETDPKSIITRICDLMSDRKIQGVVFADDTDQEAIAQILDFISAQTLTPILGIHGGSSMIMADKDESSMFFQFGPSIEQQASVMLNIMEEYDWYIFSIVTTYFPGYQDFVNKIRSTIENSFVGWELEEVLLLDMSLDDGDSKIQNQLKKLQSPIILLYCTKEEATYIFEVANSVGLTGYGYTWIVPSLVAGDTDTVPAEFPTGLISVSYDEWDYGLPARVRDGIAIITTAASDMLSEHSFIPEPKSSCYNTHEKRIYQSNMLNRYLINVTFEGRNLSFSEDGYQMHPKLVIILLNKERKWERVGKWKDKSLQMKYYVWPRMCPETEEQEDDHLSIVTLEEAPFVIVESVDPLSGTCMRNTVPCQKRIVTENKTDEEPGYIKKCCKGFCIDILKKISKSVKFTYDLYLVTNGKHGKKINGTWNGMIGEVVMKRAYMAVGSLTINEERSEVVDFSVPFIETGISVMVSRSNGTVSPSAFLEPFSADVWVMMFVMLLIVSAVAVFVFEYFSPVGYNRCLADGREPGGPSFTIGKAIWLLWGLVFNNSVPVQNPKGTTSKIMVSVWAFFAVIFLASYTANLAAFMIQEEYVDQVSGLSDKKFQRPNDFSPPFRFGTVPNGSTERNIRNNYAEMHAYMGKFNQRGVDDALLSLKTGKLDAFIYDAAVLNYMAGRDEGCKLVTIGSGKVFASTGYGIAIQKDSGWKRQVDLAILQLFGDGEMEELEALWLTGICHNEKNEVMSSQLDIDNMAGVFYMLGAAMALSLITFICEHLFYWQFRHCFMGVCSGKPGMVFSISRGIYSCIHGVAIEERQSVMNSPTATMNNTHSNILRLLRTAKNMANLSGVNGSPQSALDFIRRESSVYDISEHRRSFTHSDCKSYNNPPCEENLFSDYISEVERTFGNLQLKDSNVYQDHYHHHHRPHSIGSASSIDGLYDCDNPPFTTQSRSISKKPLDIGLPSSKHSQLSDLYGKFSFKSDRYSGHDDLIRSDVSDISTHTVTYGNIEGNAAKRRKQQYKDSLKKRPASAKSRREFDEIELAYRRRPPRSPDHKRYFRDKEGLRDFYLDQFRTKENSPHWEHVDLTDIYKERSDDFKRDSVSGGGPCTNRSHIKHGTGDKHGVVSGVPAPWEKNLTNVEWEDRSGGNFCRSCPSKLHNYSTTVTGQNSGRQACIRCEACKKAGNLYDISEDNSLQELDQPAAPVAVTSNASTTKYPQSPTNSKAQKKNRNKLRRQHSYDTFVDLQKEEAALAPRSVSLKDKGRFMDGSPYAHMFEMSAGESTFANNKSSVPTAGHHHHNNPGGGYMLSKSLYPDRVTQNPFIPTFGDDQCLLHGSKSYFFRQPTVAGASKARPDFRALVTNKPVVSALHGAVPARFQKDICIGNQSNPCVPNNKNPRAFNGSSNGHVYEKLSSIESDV
Chain of Sigma non-opioid intracellular receptor 1 (Q60492 whole entry): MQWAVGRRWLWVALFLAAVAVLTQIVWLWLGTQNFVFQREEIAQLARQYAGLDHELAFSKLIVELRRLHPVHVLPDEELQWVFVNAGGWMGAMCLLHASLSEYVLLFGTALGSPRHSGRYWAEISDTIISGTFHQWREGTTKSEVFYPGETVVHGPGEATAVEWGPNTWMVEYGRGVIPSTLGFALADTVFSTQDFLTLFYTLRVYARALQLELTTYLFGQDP

As to `O=C(c1cccc2ccccc12)N1CCCN(Cc2ccccc2)CC1`, the values for the Ki in data set [1] and in data set [3] were 41 nM and 187 nM, respectively. Also, the inhibition (usually how much of the control response was suppressed) in [2] was 9%.
As to `O=C(c1ccc2ccccc2n1)N1CCCN(Cc2ccccc2)CC1`, the IC50 (usually the midpoint of a concentration-inhibition curve) stood at 20.35 µg/mL (≈ 58.9 µM) in data set [4] and 14.26 µg/mL (≈ 41.3 µM) in data set [6]. The Ki – broadly, a dissociation constant, usually derived from enzyme kinetics or from competition with a known ligand – was 19 nM in [1], 1500 nM in [5] and 47 nM in data set [3].
Turning to `Cc1ccc(CN2CCCN(C(=O)c3ccncc3)CC2)c(C)c1`, the Ki was found to be 254 nM in [1], 116 nM in [5] and 2000 nM in data set [3].
For the compound `O=C1O[C@H]([C@@H](O)CO)C(O)=C1O` [ASCORBIC ACID], the IC50 in data set [4] was determined as 19.27 µg/mL (≈ 109 µM); in data set [6], 12.75 µg/mL (≈ 72.4 µM).
For the compound `Cc1ccc(CN2CCCN(C(=O)c3cccc4ccccc34)CC2)c(C)c1`, the Ki was found to be 70 nM in data set [1], 79 nM in data set [5] and 102 nM in data set [3].
Regarding `Cc1ccc(CN2CCCN(C(=O)c3cccs3)CC2)c(C)c1`, the Ki in data set [1] came out at 336 nM; in data set [3], 1800 nM. The inhibition in data set [2] worked out at 3%.
For the compound `Cc1ccc(CN2CCCN(C(=O)c3cc4ccccc4o3)CC2)c(C)c1`, the values for the IC50 in data set [4] and in [6] were 18.56 µg/mL (≈ 51.2 µM) and 10.05 µg/mL (≈ 27.7 µM), respectively. Further, the Ki was determined as 20 nM in data set [1], 59 nM in data set [5] and 28 nM in [3]. Also, the Activity result in [7] and in data set [8] was “Non-Toxic” throughout.
As to `O=C(c1cccs1)N1CCCN(Cc2ccccc2)CC1`, the values for the Ki in [1] and in [3] were 147 nM and 297 nM, respectively. Besides, the inhibition in [2] is 0%.
On to `O=C(c1ccco1)N1CCCN(Cc2ccccc2)CC1`, for which the Ki turned out to be 333 nM in [1] and 560 nM in data set [3]. In data set [2], this compound came in with an inhibition of 1%.
`O=C(c1ccccc1)N1CCCN(Cc2ccccc2)CC1` returned an inhibitory constant (Ki) in [1] of 116 nM. Further, the inhibition in data set [2] and in data set [9] was 0% in each case.
On to `Cc1c(C)c2c(c(C)c1O)CCC(C)(C(=O)O)O2` (stereo unspecified) [TROLOX], for which the IC50 in [4] was 20.38 µg/mL (≈ 81.4 µM); in data set [6] it was 18.73 µg/mL (≈ 74.8 µM).
As for `Cc1ccc(CN2CCCN(C(=O)c3ccco3)CC2)c(C)c1`, the Ki in data set [1] amounted to 690 nM; in data set [3], 3900 nM. Moreover, in data set [2], the inhibition stood at 0%.
For the compound `O=C(c1cc2ccccc2o1)N1CCCN(Cc2ccccc2)CC1`, the IC50 in data set [4] came to 15.89 µg/mL (≈ 47.5 µM); in data set [6], 12.71 µg/mL (≈ 38 µM). Besides, the results for the viability at 48 h, 100 µM in data set [10] and in data set [12] were 127% and 98%, respectively. The values for the Ki in [1], in data set [5] and in data set [3] were 8 nM, 1600 nM and 47 nM, respectively. The results for the viability at 48 h, 50 µM in [11] and in data set [13] were 196% and 127%, respectively.
In the case of `O=C(c1ccncc1)N1CCCN(Cc2ccccc2)CC1`, the Ki is 267 nM in [1] and 495 nM in data set [3]. In addition, the inhibition in data set [2] is 0%.
With `Cc1ccc(CN2CCCN(C(=O)c3ccc4ccccc4n3)CC2)c(C)c1`, the IC50 stood at 17.44 µg/mL (≈ 46.7 µM) in data set [4] and 9.43 µg/mL (≈ 25.2 µM) in [6]. Also, the viability at 48 h, 100 µM in data set [10] was 51%. For the same compound, the Ki in data set [1] was 29 nM; in data set [5] it was 108 nM; in data set [3] it was 35 nM.
As for `Cc1ccc(CN2CCCN(C(=O)c3ccccc3)CC2)c(C)c1`, the values for the Ki in [1], in [5] and in data set [3] were 849 nM, 294 nM and 3900 nM, respectively.

Source of the values: ChEMBL document CHEMBL4613279, “Synthesis, Cytotoxicity Evaluation, and Computational Insights of Novel 1,4-Diazepane-Based Sigma Ligands” (ACS Med Chem Lett, 2020).
